Experimental data published in ChEMBL document CHEMBL1137618, “Synthesis and structure-activity relationship studies of 3,6-diazabicyclo[3.2.0]heptanes as novel alpha4beta2 nicotinic acetylcholine receptor selective agonists” (J Med Chem, 2007).

Assays:
[1] = target: T1, Neuronal acetylcholine receptor; alpha3/beta4 (Homo sapiens, UniProt P30926+P32297); assay: Agonist activity at recombinant human alpha-3-beta-4 nAChR expressed in HEK293 cells assessed as induction of calcium influx by FLIPR assay; assay type: functional, cell-based
T1 sequence (P30926 whole entry): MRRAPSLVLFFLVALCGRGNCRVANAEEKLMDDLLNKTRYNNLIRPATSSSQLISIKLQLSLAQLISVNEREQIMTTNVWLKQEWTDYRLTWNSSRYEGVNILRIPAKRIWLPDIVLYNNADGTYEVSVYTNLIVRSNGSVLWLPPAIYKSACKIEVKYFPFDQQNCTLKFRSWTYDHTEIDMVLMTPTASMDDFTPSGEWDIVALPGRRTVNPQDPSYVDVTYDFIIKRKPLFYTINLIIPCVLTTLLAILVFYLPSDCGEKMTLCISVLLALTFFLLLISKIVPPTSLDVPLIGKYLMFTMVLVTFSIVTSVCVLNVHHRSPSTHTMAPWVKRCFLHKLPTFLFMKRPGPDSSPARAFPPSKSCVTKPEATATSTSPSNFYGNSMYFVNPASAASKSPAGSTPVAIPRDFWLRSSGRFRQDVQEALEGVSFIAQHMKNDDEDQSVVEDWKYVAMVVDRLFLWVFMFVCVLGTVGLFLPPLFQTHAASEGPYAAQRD
T1 sequence (P32297 whole entry): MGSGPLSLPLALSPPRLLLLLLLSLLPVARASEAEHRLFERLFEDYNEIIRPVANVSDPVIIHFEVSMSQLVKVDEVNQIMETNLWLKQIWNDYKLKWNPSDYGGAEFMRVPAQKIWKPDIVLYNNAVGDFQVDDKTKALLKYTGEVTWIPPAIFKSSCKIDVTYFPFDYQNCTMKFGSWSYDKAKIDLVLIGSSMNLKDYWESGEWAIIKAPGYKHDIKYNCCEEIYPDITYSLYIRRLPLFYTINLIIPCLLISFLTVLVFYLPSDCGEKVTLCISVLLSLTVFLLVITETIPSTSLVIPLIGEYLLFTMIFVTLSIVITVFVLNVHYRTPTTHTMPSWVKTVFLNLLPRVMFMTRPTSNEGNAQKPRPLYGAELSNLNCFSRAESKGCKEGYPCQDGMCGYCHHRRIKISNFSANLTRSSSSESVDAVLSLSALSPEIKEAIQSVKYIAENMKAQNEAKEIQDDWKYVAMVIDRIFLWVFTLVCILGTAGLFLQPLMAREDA

[2] = target: T2, Neuronal acetylcholine receptor; alpha4/beta2 (Homo sapiens, UniProt P17787+P43681); assay: Agonist activity at recombinant human alpha-4-beta-2 nAChR expressed in HEK293 cells assessed as induction of calcium influx by FLIPR assay relative to nicotine; assay type: functional, cell-based
T2 sequence (P17787 whole entry): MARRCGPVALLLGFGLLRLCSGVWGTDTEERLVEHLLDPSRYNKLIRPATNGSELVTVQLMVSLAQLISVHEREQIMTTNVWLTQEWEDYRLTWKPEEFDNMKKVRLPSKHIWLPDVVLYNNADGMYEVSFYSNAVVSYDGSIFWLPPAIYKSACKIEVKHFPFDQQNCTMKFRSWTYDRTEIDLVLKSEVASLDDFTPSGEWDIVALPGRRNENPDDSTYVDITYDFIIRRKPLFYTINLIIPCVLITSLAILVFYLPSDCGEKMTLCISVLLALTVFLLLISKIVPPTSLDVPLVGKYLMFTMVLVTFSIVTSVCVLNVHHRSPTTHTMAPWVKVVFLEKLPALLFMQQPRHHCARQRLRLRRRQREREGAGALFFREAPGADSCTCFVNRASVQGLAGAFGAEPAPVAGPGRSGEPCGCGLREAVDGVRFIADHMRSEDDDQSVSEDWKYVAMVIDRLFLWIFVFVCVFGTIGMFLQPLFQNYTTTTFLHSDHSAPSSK
T2 sequence (P43681 whole entry): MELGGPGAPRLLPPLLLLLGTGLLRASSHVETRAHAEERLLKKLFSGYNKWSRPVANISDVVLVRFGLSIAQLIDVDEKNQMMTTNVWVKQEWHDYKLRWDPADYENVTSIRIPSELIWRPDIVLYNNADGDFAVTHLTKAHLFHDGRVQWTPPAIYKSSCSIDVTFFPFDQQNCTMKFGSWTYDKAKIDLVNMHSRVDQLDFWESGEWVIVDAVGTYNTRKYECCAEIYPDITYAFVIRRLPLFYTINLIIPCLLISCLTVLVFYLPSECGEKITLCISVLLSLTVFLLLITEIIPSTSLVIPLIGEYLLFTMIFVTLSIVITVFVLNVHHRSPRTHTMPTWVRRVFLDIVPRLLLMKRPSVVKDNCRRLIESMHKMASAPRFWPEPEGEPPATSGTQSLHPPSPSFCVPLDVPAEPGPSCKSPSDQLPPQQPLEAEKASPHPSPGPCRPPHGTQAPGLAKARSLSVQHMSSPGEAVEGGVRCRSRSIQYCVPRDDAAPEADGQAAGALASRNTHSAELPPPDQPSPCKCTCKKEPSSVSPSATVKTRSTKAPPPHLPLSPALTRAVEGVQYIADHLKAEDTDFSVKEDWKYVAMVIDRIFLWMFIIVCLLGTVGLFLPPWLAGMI
Summary of the method: (§1)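 HEK-293 lines stably expressing human α4β2 or α3β4 nAChR, grown 24-48 h at 37 °C on poly-D-lysine in DMEM/10% FBS. Loaded with 2-4 µM Fluo-4 AM for ~0.75-1 h at room temperature in the dark, in NMDG Ringer pH 7.4. Serial log dilutions added, then peak calcium fluorescence read on FLIPR after buffer-blank subtraction.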

[3] = Displacement of [3H]cytisine from neuronal nicotinic acetylcholine receptor in rat brain membrane; assay type: cell membranes
[4] = target: T1, Neuronal acetylcholine receptor; alpha3/beta4; assay: Agonist activity at recombinant human alpha3beta4 nAChR expressed in HEK293 cells assessed as induction of calcium influx by FLIPR assay relative to nicotine; assay type: functional, cell-based; summary of the method: as §1
[5] = target: T2, Neuronal acetylcholine receptor; alpha4/beta2; assay: Agonist activity at recombinant human alpha-4-beta-2 nAChR expressed in HEK293 cells assessed as induction of calcium influx by FLIPR assay; assay type: functional, cell-based

Compound	EC50 ([1]; read-out: EC50)	Activity [2]	Ki [3]	Log Ki [3]	Activity [4]	EC50 ([5]; read-out: EC50)	EC50 ([5]; read-out: Log EC50 (converted))	EC50 ([1]; read-out: Log EC50 (converted))
N#Cc1cncc(N2C[C@H]3CN[C@H]3C2)c1	300 nM	123%	0.1 nM	-9.92	102%	600 nM	417 nM	–
Cc1cc(N2C[C@H]3CN[C@H]3C2)cnc1Cl	200 nM	228%	0.04 nM	-10.4	119%	700 nM	72.4 nM	178 nM
Cc1ncc(N2C[C@@H]3CNC[C@@H]32)cc1C#N	1600 nM	116%	0.7 nM	-9.18	95%	500 nM	–	–
COc1cncc(N2C[C@@H]3CN[C@@H]3C2)c1	48100 nM	55%	3 nM	-8.52	44%	15800 nM	13200 nM	46800 nM
Clc1cncc(N2C[C@@H]3CN[C@@H]3C2)c1	25300 nM	66%	1.9 nM	-8.72	57%	11400 nM	9330 nM	–
Cc1cc(N2C[C@@H]3CN[C@@H]3C2)cnc1C	3300 nM	76%	2.2 nM	-8.65	85%	1200 nM	–	–
Brc1cncc(N2C[C@@H]3CNC[C@@H]32)c1	6600 nM	20%	1.5 nM	-8.83	23%	11400 nM	8710 nM	3090 nM
c1cncc(N2C[C@@H]3CN[C@@H]3C2)c1	6100 nM	122%	1.2 nM	-8.92	90%	1600 nM	–	–
Clc1cc(N2C[C@@H]3CN[C@@H]3C2)cnc1Br	600 nM	108%	0.2 nM	-9.62	92%	400 nM	–	–
Brc1cncc(N2C[C@H]3CNC[C@H]32)c1	–	31%	3.1 nM	-8.51	< 10%	4400 nM	4070 nM	–
Brc1cncc(N2C[C@@H]3CN[C@@H]3C2)c1	9100 nM	53%	1.4 nM	-8.84	68%	6500 nM	6170 nM	–
N#Cc1cncc(N2C[C@H]3CNC[C@H]32)c1	–	65%	3.2 nM	-8.5	16%	5900 nM	5130 nM	–
Cc1ncc(N2C[C@H]3CNC[C@H]32)cc1C#N	2100 nM	128%	1.1 nM	-8.95	96%	3900 nM	3800 nM	–
Cc1cncc(N2C[C@@H]3CNC[C@@H]32)c1	16900 nM	68%	1.1 nM	-8.94	74%	10400 nM	–	–
Cc1cc(N2C[C@@H]3CNC[C@@H]32)cnc1Cl	2200 nM	134%	0.2 nM	-9.7	89%	600 nM	–	–
N#Cc1cncc(N2C[C@@H]3CN[C@@H]3C2)c1	7100 nM	102%	1.7 nM	-8.77	84%	14600 nM	13200 nM	–
Brc1cncc(N2C[C@H]3CN[C@H]3C2)c1	200 nM	161%	0.1 nM	-10.2	115%	1100 nM	–	240 nM

Compound	EC50 ([1]; read-out: EC50)	Activity [2]	Ki [3]	Log Ki [3]	Activity [4]	EC50 ([5]; read-out: EC50)	EC50 ([5]; read-out: Log EC50 (converted))	EC50 ([1]; read-out: Log EC50 (converted))
COc1cc(N2C[C@@H]3CN[C@@H]3C2)cnc1Br	4000 nM	64%	1.9 nM	-8.71	72%	2200 nM	–	–
Brc1cc(N2C[C@@H]3CN[C@@H]3C2)cnc1Br	1300 nM	122%	0.3 nM	-9.52	90%	1200 nM	–	–
COc1cncc(N2C[C@@H]3CNC[C@@H]32)c1	31200 nM	43%	7.2 nM	-8.14	64%	24700 nM	22900 nM	–
C#Cc1cncc(N2C[C@H]3CNC[C@H]32)c1	86900 nM	77%	–	–	57%	13400 nM	4900 nM	77600 nM
c1cncc(N2C[C@@H]3CNC[C@@H]32)c1	9700 nM	101%	0.7 nM	-9.15	97%	2800 nM	2690 nM	–
Clc1cc(N2C[C@H]3CN[C@H]3C2)cnc1Cl	50 nM	162%	0.04 nM	-10.4	98%	400 nM	41.7 nM	–
N=C(NO)c1cncc(N2C[C@H]3CNC[C@H]32)c1	–	76%	29.1 nM	-7.54	< 10%	7200 nM	6760 nM	–
Clc1ccc(N2C[C@@H]3CN[C@@H]3C2)cn1	400 nM	162%	0.6 nM	-9.24	110%	200 nM	162 nM	–
Clc1ccc(N2C[C@H]3CN[C@H]3C2)cn1	400 nM	126%	0.2 nM	-9.77	105%	30 nM	24.5 nM	34.7 nM
Cc1ncc(N2C[C@H]3CN[C@H]3C2)cc1C#N	90 nM	136%	0.06 nM	-10.22	101%	500 nM	43.7 nM	–
N#Cc1cc(N2C[C@H]3CNC[C@H]32)c[n+]([O-])c1	–	69%	18.6 nM	-7.74	< 10%	7500 nM	4570 nM	–
Cc1ncc(N2C[C@@H]3CN[C@@H]3C2)cc1C#N	900 nM	119%	0.6 nM	-9.2	94%	800 nM	724 nM	–
COc1cc(N2C[C@H]3CN[C@H]3C2)cnc1Br	100 nM	159%	0.07 nM	-10.15	113%	200 nM	148 nM	–
Clc1ccc(C2CC3CCC2N3)cn1 (configuration not stated) [EPIBATIDINE]	–	133%	–	–	103%	–	–	–
c1coc(-c2cncc(N3C[C@H]4CNC[C@H]43)c2)n1	–	< 10%	–	–	< 10%	–	–	–
CN1CCC[C@H]1c1cccnc1 [NICOTINE]	–	101%	–	–	89%	–	–	–
